{"source": "paper PMC2956778", "about": "(Biochemical and biophysical research communications, 2010)", "key": {"[1]": {"tested_on": "microsomes from bovine brain cerebrum", "assay": "Ca2+ release from brain microsomes", "conditions": "data not shown"}, "[2]": {"assay": "Membrane permeability assay", "set-up": "species or system rabbit"}, "[3]": {"target": "Ca2+-saturated CaM bound to RyR1 (skeletal SR vesicles) (Homo sapiens, UniProt P0DP23)", "assay": "[35S]CaM binding to skeletal SR vesicles", "set-up": "species or system rabbit", "conditions": "for Effect on [35S]CaM binding to SR vesicles: LPC effect probably an artefact (also decreased nonspecific binding)"}, "[4]": {"tested_on": "microsomes from bovine brain cerebrum"}, "[5]": {"target": "purified RyR1 (Oryctolagus cuniculus, UniProt P11716)", "sequence (P11716 whole entry)": "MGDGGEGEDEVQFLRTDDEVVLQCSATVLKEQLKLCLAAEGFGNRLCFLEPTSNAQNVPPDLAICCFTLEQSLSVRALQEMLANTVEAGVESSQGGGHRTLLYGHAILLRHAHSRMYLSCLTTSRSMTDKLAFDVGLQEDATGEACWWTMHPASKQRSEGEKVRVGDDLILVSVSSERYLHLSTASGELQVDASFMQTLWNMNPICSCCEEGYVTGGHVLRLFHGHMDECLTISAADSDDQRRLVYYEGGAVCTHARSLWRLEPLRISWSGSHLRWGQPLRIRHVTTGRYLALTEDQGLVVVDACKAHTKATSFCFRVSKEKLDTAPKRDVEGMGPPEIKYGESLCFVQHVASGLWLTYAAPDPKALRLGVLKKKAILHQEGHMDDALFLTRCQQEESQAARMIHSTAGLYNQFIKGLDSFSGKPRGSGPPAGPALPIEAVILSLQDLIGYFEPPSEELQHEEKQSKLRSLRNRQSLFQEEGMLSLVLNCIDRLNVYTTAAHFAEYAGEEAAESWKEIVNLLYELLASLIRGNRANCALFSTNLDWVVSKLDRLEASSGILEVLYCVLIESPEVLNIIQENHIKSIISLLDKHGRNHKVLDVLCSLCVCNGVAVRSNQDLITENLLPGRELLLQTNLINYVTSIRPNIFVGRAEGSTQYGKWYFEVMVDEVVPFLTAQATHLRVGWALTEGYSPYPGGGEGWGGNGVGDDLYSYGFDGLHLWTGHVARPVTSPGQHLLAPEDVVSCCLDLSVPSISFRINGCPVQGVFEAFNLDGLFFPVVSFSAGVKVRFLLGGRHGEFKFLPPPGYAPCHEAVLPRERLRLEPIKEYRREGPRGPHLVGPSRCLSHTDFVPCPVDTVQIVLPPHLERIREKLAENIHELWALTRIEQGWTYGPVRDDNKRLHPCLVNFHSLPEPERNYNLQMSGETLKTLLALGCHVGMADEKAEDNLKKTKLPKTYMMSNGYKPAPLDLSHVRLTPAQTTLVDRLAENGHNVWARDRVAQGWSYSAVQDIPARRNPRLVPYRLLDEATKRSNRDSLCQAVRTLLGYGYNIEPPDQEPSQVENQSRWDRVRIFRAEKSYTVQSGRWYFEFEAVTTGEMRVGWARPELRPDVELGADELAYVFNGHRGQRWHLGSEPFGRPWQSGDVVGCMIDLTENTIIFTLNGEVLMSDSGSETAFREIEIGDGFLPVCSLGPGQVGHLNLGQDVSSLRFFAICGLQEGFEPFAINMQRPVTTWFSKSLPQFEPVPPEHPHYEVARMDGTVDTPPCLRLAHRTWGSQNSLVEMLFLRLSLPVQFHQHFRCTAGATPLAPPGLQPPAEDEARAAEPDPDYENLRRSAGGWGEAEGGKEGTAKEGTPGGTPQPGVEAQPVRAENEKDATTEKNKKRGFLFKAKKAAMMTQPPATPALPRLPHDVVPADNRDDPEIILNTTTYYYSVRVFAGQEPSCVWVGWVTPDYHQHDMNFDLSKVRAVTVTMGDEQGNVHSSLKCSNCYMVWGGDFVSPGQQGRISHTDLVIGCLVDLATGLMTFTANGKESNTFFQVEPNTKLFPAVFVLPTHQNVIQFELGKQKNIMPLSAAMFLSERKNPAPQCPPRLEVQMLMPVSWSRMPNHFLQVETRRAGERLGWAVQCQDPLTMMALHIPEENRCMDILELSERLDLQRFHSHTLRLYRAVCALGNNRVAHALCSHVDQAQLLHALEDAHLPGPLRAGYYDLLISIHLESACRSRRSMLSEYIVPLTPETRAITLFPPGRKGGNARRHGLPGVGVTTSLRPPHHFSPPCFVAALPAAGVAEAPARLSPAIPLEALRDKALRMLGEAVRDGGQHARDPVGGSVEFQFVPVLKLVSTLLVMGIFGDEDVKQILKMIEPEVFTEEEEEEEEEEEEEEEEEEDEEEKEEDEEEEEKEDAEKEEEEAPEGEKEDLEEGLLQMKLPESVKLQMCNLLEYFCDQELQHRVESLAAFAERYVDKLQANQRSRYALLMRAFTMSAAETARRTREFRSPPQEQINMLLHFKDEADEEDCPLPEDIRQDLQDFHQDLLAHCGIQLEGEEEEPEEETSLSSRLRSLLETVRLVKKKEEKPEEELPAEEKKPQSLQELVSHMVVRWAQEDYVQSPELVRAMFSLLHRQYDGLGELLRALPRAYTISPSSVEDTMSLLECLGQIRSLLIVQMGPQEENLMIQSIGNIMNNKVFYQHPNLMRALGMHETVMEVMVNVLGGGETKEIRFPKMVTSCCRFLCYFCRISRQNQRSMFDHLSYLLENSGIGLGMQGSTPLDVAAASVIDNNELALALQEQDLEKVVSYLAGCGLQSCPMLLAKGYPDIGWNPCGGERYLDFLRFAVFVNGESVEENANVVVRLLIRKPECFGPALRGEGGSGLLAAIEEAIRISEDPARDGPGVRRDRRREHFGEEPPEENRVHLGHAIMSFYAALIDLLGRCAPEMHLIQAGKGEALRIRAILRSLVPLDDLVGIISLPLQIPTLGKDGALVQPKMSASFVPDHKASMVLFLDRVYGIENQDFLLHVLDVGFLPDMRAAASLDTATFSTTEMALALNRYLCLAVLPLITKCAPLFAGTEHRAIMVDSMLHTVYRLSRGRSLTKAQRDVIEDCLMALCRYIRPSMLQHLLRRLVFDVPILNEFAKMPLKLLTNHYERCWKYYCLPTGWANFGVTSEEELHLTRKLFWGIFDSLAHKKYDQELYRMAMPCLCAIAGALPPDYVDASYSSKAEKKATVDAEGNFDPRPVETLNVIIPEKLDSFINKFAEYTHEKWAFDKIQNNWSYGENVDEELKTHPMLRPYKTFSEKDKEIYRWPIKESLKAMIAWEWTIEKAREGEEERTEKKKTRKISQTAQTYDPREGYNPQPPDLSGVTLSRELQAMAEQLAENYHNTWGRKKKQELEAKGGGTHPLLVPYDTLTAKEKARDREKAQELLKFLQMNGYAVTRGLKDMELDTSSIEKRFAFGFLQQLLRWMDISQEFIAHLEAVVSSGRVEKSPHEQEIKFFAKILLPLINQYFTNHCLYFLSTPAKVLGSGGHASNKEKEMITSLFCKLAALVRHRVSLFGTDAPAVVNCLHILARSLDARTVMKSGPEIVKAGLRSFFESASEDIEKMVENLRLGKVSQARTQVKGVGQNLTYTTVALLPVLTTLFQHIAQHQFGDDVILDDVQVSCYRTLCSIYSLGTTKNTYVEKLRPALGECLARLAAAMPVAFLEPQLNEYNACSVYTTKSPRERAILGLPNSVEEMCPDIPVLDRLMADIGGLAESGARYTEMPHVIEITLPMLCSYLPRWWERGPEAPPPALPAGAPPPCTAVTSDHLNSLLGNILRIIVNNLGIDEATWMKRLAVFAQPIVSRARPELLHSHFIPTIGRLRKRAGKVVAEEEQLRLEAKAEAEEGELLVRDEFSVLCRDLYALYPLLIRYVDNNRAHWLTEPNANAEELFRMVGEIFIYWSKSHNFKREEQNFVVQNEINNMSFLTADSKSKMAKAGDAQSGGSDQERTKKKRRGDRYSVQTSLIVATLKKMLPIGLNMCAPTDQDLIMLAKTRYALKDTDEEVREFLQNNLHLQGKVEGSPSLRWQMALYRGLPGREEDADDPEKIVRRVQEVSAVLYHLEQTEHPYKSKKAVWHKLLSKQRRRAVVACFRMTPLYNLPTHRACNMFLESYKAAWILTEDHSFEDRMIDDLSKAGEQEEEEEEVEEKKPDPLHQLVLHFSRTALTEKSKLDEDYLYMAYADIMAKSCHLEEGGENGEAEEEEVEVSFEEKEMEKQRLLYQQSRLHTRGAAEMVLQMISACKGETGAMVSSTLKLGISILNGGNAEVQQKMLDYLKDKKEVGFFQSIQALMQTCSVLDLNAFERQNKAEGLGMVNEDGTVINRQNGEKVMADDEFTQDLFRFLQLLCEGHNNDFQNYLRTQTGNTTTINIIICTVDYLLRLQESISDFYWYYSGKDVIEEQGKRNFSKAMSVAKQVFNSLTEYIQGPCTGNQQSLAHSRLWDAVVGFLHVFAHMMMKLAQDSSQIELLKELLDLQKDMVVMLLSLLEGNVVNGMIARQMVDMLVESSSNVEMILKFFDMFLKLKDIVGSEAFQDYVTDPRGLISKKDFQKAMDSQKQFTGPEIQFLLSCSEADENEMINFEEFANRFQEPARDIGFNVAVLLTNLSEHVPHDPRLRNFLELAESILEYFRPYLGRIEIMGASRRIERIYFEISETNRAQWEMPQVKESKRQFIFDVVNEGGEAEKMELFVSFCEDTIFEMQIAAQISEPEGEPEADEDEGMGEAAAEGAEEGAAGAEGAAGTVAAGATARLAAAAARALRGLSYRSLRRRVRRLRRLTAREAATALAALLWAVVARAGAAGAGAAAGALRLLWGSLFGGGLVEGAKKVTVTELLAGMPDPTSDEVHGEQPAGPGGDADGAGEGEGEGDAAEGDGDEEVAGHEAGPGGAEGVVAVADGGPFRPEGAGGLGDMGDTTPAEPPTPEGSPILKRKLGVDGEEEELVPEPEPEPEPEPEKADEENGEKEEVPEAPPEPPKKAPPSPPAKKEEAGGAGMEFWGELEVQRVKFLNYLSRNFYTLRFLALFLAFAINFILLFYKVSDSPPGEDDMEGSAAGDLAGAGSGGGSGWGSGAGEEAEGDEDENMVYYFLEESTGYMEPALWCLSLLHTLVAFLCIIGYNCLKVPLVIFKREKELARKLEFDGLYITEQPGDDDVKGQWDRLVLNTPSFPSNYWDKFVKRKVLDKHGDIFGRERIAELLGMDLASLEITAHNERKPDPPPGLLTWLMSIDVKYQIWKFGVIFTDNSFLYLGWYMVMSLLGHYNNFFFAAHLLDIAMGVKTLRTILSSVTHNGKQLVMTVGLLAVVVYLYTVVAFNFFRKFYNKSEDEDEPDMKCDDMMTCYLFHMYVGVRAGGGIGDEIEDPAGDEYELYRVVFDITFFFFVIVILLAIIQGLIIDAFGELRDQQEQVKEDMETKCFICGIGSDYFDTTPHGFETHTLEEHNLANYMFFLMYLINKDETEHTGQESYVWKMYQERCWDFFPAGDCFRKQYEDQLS", "assay": "Single channel recordings of purified RyR1 in planar lipid bilayers", "assay_type": "biochemical, rabbit", "conditions": "for Ac1 / Ac2 / Ao1 / Ao2 / Po / τc1 / τc2 (lifetime of the second closed state) / τo1 / τo2 / No. of events: +1 μM SPC; for No. of events: 2 min recordings; for Single channel open probability (Po), representative recording: after 1 μM SPC cis", "method_in_brief": "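Purified RyR1 from rabbit SR: CHAPS-solubilised, sucrose-gradient purified, reconstituted into phosphatidylcholine liposomes, fused cis into PE:PS:PC (5:3:2) n-decane bilayers. Symmetrical 0.25 M KCl, 20 mM K-HEPES pH 7.4, 22 μM free Ca²⁺ cis. Test compound added cis. For +CaM, 30 min room-temperature preincubation with 1 μM CaM, then 100 nM CaM cis. Recorded at ±35 mV, sampled 10 kHz, filtered 2 kHz, ≥2 min per condition. Dwell times fitted by maximum likelihood to exponential sums.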"}, "[6]": {"target": "RyR1 (skeletal SR vesicles) (Oryctolagus cuniculus, UniProt P11716)", "sequence (P11716 whole entry)": "as above", "assay": "[3H]ryanodine binding to skeletal SR vesicles", "set-up": "species or system rabbit", "conditions": "for Effect on [3H]ryanodine binding: 50 μM free Ca2+"}, "[7]": {"target": "complex between CaM and the peptide representing the CaM-binding domain of RyR1", "conditions": "cited from earlier work"}}, "note": "“Also recorded” adds a separate entry of the source. Like-named read-outs stand apart in the source and are kept apart here.", "data": [{"smiles": "Cn1c(=O)c2c(ncn2C)n(C)c1=O", "note": "[caffeine]", "values": [{"measurement": "Ca2+ release from brain microsomes", "setting": "[1]; 5 mM caffeine", "value": "only had minor effects"}]}, {"smiles": "C[C@H](CCC(=O)NCCC[N+](C)(C)CCCS(=O)(=O)[O-])[C@H]1CC[C@H]2[C@@H]3[C@H](O)C[C@@H]4C[C@H](O)CC[C@]4(C)[C@H]3C[C@H](O)[C@]12C", "note": "[CHAPS]", "values": [{"measurement": "Effect on glucose permeability of SR vesicles", "setting": "[2]; 1% CHAPS detergent", "value": "released a large amount of stored glucose"}]}, {"smiles": "CCCCCCCC/C=C\\CCCCCCCC(=O)OCC(O)COP(=O)(O)O", "note": "(centres unmarked) [LPA, oleoyl-lysophosphatidic acid]", "values": [{"measurement": "Effect on [35S]CaM binding to SR vesicles", "setting": "[3]", "value": "ineffective"}, {"measurement": "Effect on glucose permeability of SR vesicles", "setting": "[2]; 50 μM lysophospholipid", "value": "do not disrupt the permeability barrier"}, {"measurement": "Ca2+ release from brain microsomes", "setting": "[4]", "value": "released a large amount of Ca^2+"}]}, {"smiles": "CCCCCCCCCCCCC/C=C/[C@@H](O)[C@@H](N)COP(=O)(O)OCC[N+](C)(C)C", "note": "[SPC, D-erythro-sphingosylphosphorylcholine]", "values": [{"measurement": "Ac1", "setting": "[5]; 22 μM Ca2+", "value": "0.994 ± 0.003"}, {"measurement": "Ac2", "setting": "[5]; 22 μM Ca2+", "value": "0.006 ± 0.003"}, {"measurement": "Ao1", "setting": "[5]; 22 μM Ca2+", "value": "0.81 ± 0.18"}, {"measurement": "Ao2", "setting": "[5]; 22 μM Ca2+", "value": "0.19 ± 0.18"}, {"measurement": "Po", "setting": "[5]; 22 μM Ca2+", "value": "0.24 ± 0.10"}, {"measurement": "τc1", "setting": "[5]; 22 μM Ca2+", "value": "1.07 ± 0.68", "unit": "ms"}, {"measurement": "τc2 (lifetime of the second closed state)", "setting": "[5]; 22 μM Ca2+", "value": "452 ± 140", "unit": "ms"}, {"measurement": "τo1", "setting": "[5]; 22 μM Ca2+", "value": "0.24 ± 0.19", "unit": "ms"}, {"measurement": "τo2", "setting": "[5]; 22 μM Ca2+", "value": "5.09 ± 3.32", "unit": "ms"}, {"measurement": "Ac1", "setting": "[5]; 22 μM Ca2+ and 100 nM CaM", "value": "0.96 ±0.03"}, {"measurement": "Ac2", "setting": "[5]; 22 μM Ca2+ and 100 nM CaM", "value": "0.04 ± 0.03"}, {"measurement": "Ao1", "setting": "[5]; 22 μM Ca2+ and 100 nM CaM", "value": "0.94 ± 0.05"}, {"measurement": "Ao2", "setting": "[5]; 22 μM Ca2+ and 100 nM CaM", "value": "0.06 ± 0.05"}, {"measurement": "Po", "setting": "[5]; 22 μM Ca2+ and 100 nM CaM", "value": "0.18 ± 0.09"}, {"measurement": "τc1", "setting": "[5]; 22 μM Ca2+ and 100 nM CaM", "value": "2.81 ± 1.66", "unit": "ms"}, {"measurement": "τc2 (lifetime of the second closed state)", "setting": "[5]; 22 μM Ca2+ and 100 nM CaM", "value": "619 ± 242", "unit": "ms"}, {"measurement": "τo1", "setting": "[5]; 22 μM Ca2+ and 100 nM CaM", "value": "0.16 ± 0.12", "unit": "ms"}, {"measurement": "τo2", "setting": "[5]; 22 μM Ca2+ and 100 nM CaM", "value": "3.12 ± 2.10", "unit": "ms"}, {"measurement": "No. of events", "setting": "[5]; 22 μM Ca2+ and 100 nM CaM", "value": "10,392 ±2633"}, {"measurement": "No. of events", "setting": "[5]; 22 μM Ca2+", "value": "9767 ± 1884"}, {"measurement": "Single channel open probability (Po), representative recording", "setting": "[5]; 100 nM CaM, control Po 0.15", "value": 0.05}, {"measurement": "Single channel open probability (Po), representative recording", "setting": "[5]; absence of CaM, control Po 0.51", "value": 0.16}, {"measurement": "Hill-slope of [3H]ryanodine binding dose-response", "setting": "[6]; absence of CaM, oxidizing conditions (5 mM GSSG)", "value": "−2.9 ± 0.2"}, {"measurement": "Hill-slope of [3H]ryanodine binding dose-response", "setting": "[6]; absence of CaM, reducing conditions (5 mM GSH)", "value": "−1.7 ± 0.04"}, {"measurement": "Effect on [3H]ryanodine binding", "setting": "[6]; presence of CaM", "value": "did not significantly alter"}, {"measurement": "Hill-slope of [35S]CaM displacement", "setting": "[3]", "value": "2.3 ± 0.7"}, {"measurement": "Effect on [35S]CaM binding to SR vesicles", "setting": "[3]", "value": "significantly decrease"}, {"measurement": "Effect on glucose permeability of SR vesicles", "setting": "[2]; 50 μM lysophospholipid", "value": "do not disrupt the permeability barrier"}, {"measurement": "Ca2+ release from brain microsomes", "setting": "[4]", "value": "released a large amount of Ca^2+"}, {"measurement": "IC50", "setting": "[7]; read-out: IC50 in peptide binding assays", "value": "19.4 ± 1.4", "unit": "µM"}]}, {"smiles": "CCCCCCCC/C=C\\CCCCCCCC(=O)OC[C@@H](O)COP(=O)([O-])OCC[N+](C)(C)C", "note": "[LPC, oleoyl-lysophosphatidylcholine]", "values": [{"measurement": "Effect on [35S]CaM binding to SR vesicles", "setting": "[3]", "value": "decreased; also recorded: significantly decrease"}, {"measurement": "Effect on glucose permeability of SR vesicles", "setting": "[2]; 50 μM lysophospholipid", "value": "do not disrupt the permeability barrier"}, {"measurement": "Ca2+ release from brain microsomes", "setting": "[4]", "value": "released a large amount of Ca^2+"}, {"measurement": "Effect in peptide binding experiments", "setting": "[7]", "value": "without action"}]}, {"smiles": "CC(C)[C@@]1(O)[C@@H](OC(=O)c2ccc[nH]2)[C@@]2(O)[C@@]3(C)C[C@]4(O)O[C@@]5([C@H](O)[C@@H](C)CC[C@]35O)[C@@]2(O)[C@@]14C", "note": "[ryanodine]", "values": [{"measurement": "Ca2+ release from brain microsomes", "setting": "[1]; 1 μM ryanodine", "value": "only had minor effects"}]}, {"smiles": "CCCCCCCCCCCCC/C=C/[C@@H](O)[C@@H](N)COP(=O)(O)O", "note": "[S1P, D-erythro-sphingosine-1-phosphate]", "values": [{"measurement": "Effect on [3H]ryanodine binding", "setting": "[6]; absence of CaM", "value": "minor inhibitory effect"}, {"measurement": "Effect on [3H]ryanodine binding", "setting": "[6]; presence of CaM", "value": "further decreased"}, {"measurement": "Effect on [35S]CaM binding to SR vesicles", "setting": "[3]", "value": "ineffective"}, {"measurement": "Effect on glucose permeability of SR vesicles", "setting": "[2]; 50 μM lysophospholipid", "value": "do not disrupt the permeability barrier"}]}]}
